From ChEMBL document CHEMBL1131297, “N-(2-Benzoylphenyl)-L-tyrosine PPARgamma agonists. 3. Structure-activity relationship and optimization of the N-aryl substituent” (J Med Chem, 1998)
≈ marks a conversion by molar mass, not a printed value.

Legend:
[1] = target: T1, Peroxisome proliferator-activated receptor gamma (Homo sapiens, UniProt P37231); test: in vitro agonist activity against peroxisome proliferator activated receptor-gamma (PPAR-gamma), using alkaline phosphatase activity transactivator assay; assay type: functional
T1 sequence (P37231 whole entry): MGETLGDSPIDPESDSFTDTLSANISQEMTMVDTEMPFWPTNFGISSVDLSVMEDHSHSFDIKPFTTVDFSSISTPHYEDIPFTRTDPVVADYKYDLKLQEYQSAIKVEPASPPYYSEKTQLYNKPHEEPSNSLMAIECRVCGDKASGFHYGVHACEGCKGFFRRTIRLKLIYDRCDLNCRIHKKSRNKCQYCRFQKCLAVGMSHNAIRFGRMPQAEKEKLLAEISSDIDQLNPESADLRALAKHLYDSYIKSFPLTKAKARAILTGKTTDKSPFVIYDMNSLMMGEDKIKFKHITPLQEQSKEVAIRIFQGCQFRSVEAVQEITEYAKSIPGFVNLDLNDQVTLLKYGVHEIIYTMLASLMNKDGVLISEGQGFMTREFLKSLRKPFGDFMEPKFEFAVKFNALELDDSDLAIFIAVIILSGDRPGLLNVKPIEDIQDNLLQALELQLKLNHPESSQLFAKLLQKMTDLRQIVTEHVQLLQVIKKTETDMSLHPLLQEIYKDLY

[2] = target: T1, Peroxisome proliferator-activated receptor gamma; test: Binding affinity against peroxisome proliferator activated receptor gamma (PPAR-gamma)
[3] = Solubility in simulated gastric fluid.; assay type: physicochemical; settings: read-out: S
Outline: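 Solubility in simulated gastric fluid, pH 1.2, in temperature-controlled shaking water baths. Samples were drawn, passed through a 0.22-µm filter, diluted in water/acetonitrile (60:40), and quantified by HPLC on a phenyl reverse-phase column.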

[4] = Solubility in phosphate buffer at pH 7.4.; assay type: physicochemical
Outline: (§1)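 Solubility in 0.06 M phosphate buffer, pH 7.4, in temperature-controlled shaking water baths. Samples were drawn, passed through a 0.22-µm filter, diluted in water/acetonitrile (60:40), and quantified by HPLC on a phenyl reverse-phase column. Reported in mg/mL.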

[5] = target: T1, Peroxisome proliferator-activated receptor gamma; test: The compound was tested in vitro for inhibiting the 50% binding of Peroxisome proliferator activated receptor gamma
Outline: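 Radioligand competition binding to the human PPARγ ligand-binding domain. IC50 is the concentration inhibiting 50% of specific radioligand binding. Apparent Ki = IC50/(1 + [L]/Kd), where [L] is the radioligand concentration and Kd its dissociation constant. Reported as pKi (−log Ki).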

[6] = target: T1, Peroxisome proliferator-activated receptor gamma; test: The compound was tested functionally in vitro for inducing 50% of the maximum alkaline phosphatase activity (Transactivation) against Peroxisome proliferator activated receptor gamma; assay type: functional
Rattus norvegicus [7] = species on record: Rattus norvegicus; test: Compound was tested for Antihyperlipidemic activity, activity is expressed as percent reduction of Triglycerides; assay type: functional
Outline: (§2)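 Nine-week-old male Zucker diabetic fatty rats, n = 8/group, baseline-matched for plasma glucose. The highest test dose was given twice daily by oral gavage for 17 days. Tail-vein blood was drawn on days 0, 3, 7 and 17 for plasma glucose, insulin, triglycerides and NEFAs. The value is mean ± SEM percent reduction versus vehicle controls on day 17.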

Rattus norvegicus [8] = test: Compound was tested in vivo for Antihyperglycemic activity in diabetic rats, activity is expressed as percent reduction of plasma glucose; assay type: functional; outline: as §2
Rattus norvegicus [9] = species on record: Rattus norvegicus; test: Compound was tested for Antihyperlipidemic activity, activity is expressed as percent reduction of NEFAs; assay type: functional; outline: as §2
Rattus norvegicus [10] = test: Compound was tested in vivo for Antihyperglycemic activity in diabetic rats, activity is expressed as percent reduction of HbA-1c; assay type: functional
Outline: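 Male ZDF rats, nine weeks old, 8 per group, were matched at baseline on plasma glucose. They were dosed orally by gavage twice daily for 17 days at the maximum test dose. Glycosylated hemoglobin was measured on day 17. Data are mean ± SEM percent reduction relative to the vehicle control group.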

[11] = Solubility in pH 7.4 Phosphate buffer; assay type: physicochemical; outline: as §1

| Compound | EC50 [1] | Ki [2] | other results |
| --- | --- | --- | --- |
| CN(CCOc1ccc(CC(Nc2cscc2C(=O)c2ccccc2)C(=O)O)cc1)c1nc2ccccc2o1 (configuration not stated) | 8.32 nM | 2.57 nM | – |
| CN(CCOc1ccc(CC(Nc2ccccc2C(=O)c2ccccc2)C(=O)O)cc1)c1nc2ccccc2o1 (configuration not stated) | – | 1.48 nM | – |
| CN(CCOc1ccc(C[C@@H](Nc2ccccc2C(=O)C2CCCCC2)C(=O)O)cc1)c1nc2ccccc2o1 | > 10000 nM | 1550 nM | – |
| CN(CCOc1ccc(CC(Nc2ccccc2C(=O)C2CCCCCC2)C(=O)O)cc1)c1nc2ccccc2o1 (configuration not stated) | 7.76 nM | 39.8 nM | – |
| Cc1oc(-c2ccccc2)nc1CCOc1ccc(CC(Nc2ccccc2C(=O)c2ccc(CO)cc2)C(=O)O)cc1 (configuration not stated) | 17.4 nM | 4.17 nM | solubility [3]: 22 µg/mL (≈ 38.2 µM); solubility [4]: 75 µg/mL (≈ 130 µM) |
| CN(CCOc1ccc(CC(Nc2ccccc2C(=O)C2CCCC2)C(=O)O)cc1)c1nc2ccccc2o1 (configuration not stated) | 18.2 nM | 6.46 nM | – |
| CN(CCOc1ccc(CC(Nc2sccc2C(=O)c2ccccc2)C(=O)O)cc1)c1nc2ccccc2o1 (configuration not stated) | 38 nM | 23.4 nM | – |
| Cc1oc(-c2ccccc2)nc1CCOc1ccc(CC(Nc2ccccc2C(=O)O)C(=O)O)cc1 (configuration not stated) | 4900 nM | > 3160 nM | – |
| CN(CCOc1ccc(CC(Nc2ccccc2C(=O)c2cccs2)C(=O)O)cc1)c1nc2ccccc2o1 (configuration not stated) | 45.7 nM | 2.75 nM | – |
| CN(CCOc1ccc(CC(Nc2ccncc2C(=O)c2ccccc2)C(=O)O)cc1)c1nc2ccccc2o1 (configuration not stated) | 9330 nM | 155 nM | – |
| CN(CCOc1ccc(CC(Nc2ccccc2C(=O)c2ccc(-c3ccccc3)cc2)C(=O)O)cc1)c1nc2ccccc2o1 (configuration not stated) | – | – | Ki [5]: 49 nM; EC50 [6]: 24 nM |
| CN(CCOc1ccc(CC(Nc2ccccc2C(=O)c2cccc(OCc3ccccc3)c2)C(=O)O)cc1)c1nc2ccccc2o1 (configuration not stated) | – | – | Ki [5]: 53.7 nM; EC50 [6]: 741 nM |
| Cc1oc(-c2ccccc2)nc1CCOc1ccc(CC(Nc2ccccc2C(=O)c2cccc(N)c2)C(=O)O)cc1 (configuration not stated) | 8.91 nM | 3.24 nM | solubility [3]: 3 µg/mL (≈ 5.34 µM); solubility [4]: 525 µg/mL (≈ 935 µM) |
| Cc1oc(-c2ccccc2)nc1CCOc1ccc(C[C@H](Nc2ccccc2C(=O)C2CCCCC2)C(=O)O)cc1 | 0.282 nM | – | – |
| CN(CCOc1ccc(C[C@H](Nc2ccccc2C(=O)C2CCCCC2)C(=O)O)cc1)c1nc2ccccc2o1 | 2.88 nM | 4.07 nM | – |
| CN(CCOc1ccc(CC(Nc2ccccc2C(=O)c2ccc(C(F)(F)F)cc2)C(=O)O)cc1)c1nc2ccccc2o1 (configuration not stated) | 24 nM | 5.13 nM | – |
| CCCOC(=O)c1ccccc1NC(Cc1ccc(OCCc2nc(-c3ccccc3)oc2C)cc1)C(=O)O (configuration not stated) | 0.302 nM | 2.4 nM | – |
| Cc1oc(-c2ccccc2)nc1CCOc1ccc(CC(Nc2ccccc2C(=O)c2ccc(CN(C)C)cc2)C(=O)O)cc1 (configuration not stated) | 407 nM | 15.5 nM | – |
| CN(CCOc1ccc(CC(Nc2ccccc2C(=O)c2cccc3ccccc23)C(=O)O)cc1)c1nc2ccccc2o1 (configuration not stated) | – | – | Ki [5]: 3.24 nM; EC50 [6]: 85.1 nM |
| CCOC(=O)c1ccccc1NC(Cc1ccc(OCCc2nc(-c3ccccc3)oc2C)cc1)C(=O)O (configuration not stated) | 0.912 nM | 3.02 nM | – |
| Cc1oc(-c2ccccc2)nc1CCOc1ccc(CC(Nc2ccccc2C(=O)c2cccc(C(=O)O)c2)C(=O)O)cc1 (configuration not stated) | 209 nM | 813 nM | – |
| CSc1nc(NC(Cc2ccc(OCCN(C)c3nc4ccccc4o3)cc2)C(=O)O)c(C(=O)c2ccccc2)s1 (configuration not stated) | 4070 nM | 42.7 nM | – |
| Cc1oc(-c2ccccc2)nc1CCOc1ccc(CC(Nc2ccccc2C(=O)OC(C)C)C(=O)O)cc1 (configuration not stated) | 0.575 nM | 0.977 nM | – |
| CN(CCOc1ccc(CC(Nc2ccc(Cl)cc2C(=O)c2ccccc2)C(=O)O)cc1)c1nc2ccccc2o1 (configuration not stated) | 89.1 nM | 8.71 nM | – |

| Compound | EC50 [1] | Ki [2] | other results |
| --- | --- | --- | --- |
| Cc1ccc(NC(Cc2ccc(OCCN(C)c3nc4ccccc4o3)cc2)C(=O)O)c(C(=O)c2ccccc2)c1 (configuration not stated) | 229 nM | 13.5 nM | – |
| CN(CCOc1ccc(CC(Nc2ccccc2C(=O)c2cccc(C(F)(F)F)c2)C(=O)O)cc1)c1nc2ccccc2o1 (configuration not stated) | 11.7 nM | 2.63 nM | – |
| Cc1oc(-c2ccccc2)nc1CCOc1ccc(CC(Nc2ccccc2C(=O)c2cccc(CO)c2)C(=O)O)cc1 (configuration not stated) | 24.5 nM | 3.39 nM | solubility [4]: 1340 µg/mL (≈ 2320 µM) |
| Cc1oc(-c2ccccc2)nc1CCOc1ccc(CC(Nc2ccccc2C(=O)c2cccc(CN(C)C)c2)C(=O)O)cc1 (configuration not stated) | 417 nM | – | solubility [3]: 9 µg/mL (≈ 14.9 µM); solubility [4]: 9 µg/mL (≈ 14.9 µM) |
| Cc1oc(-c2ccccc2)nc1CCOc1ccc(CC(Nc2ccccc2C(=O)c2ccncc2)C(=O)O)cc1 (configuration not stated) | 0.912 nM | – | solubility [3]: 87 µg/mL (≈ 159 µM); solubility [4]: 1150 µg/mL (≈ 2100 µM) |
| Cc1oc(-c2ccccc2)nc1CCOc1ccc(CC(Nc2ccccc2C(=O)c2ccc(C(=O)O)cc2)C(=O)O)cc1 (configuration not stated) | 7590 nM | 646 nM | – |
| COc1cccc(C(=O)c2ccccc2NC(Cc2ccc(OCCN(C)c3nc4ccccc4o3)cc2)C(=O)O)c1 (configuration not stated) | 117 nM | 2.29 nM | – |
| Cc1ccccc1C(=O)c1ccccc1NC(Cc1ccc(OCCN(C)c2nc3ccccc3o2)cc1)C(=O)O (configuration not stated) | 9.33 nM | – | – |
| Cc1c(C)c2c(c(C)c1O)CCC(C)(COc1ccc(CC3SC(=O)NC3=O)cc1)O2 (configuration not stated) [TROGLITAZONE] | – | – | Reduction (Rattus norvegicus [7]): 85%; Reduction (Rattus norvegicus [8]): 59%; Reduction (Rattus norvegicus [9]): 81%; Reduction (Rattus norvegicus [10]): 35% |
| Cc1oc(-c2ccccc2)nc1CCOc1ccc(C[C@H](Nc2ccccc2C(=O)c2ccccc2)C(=O)O)cc1 [FARGLITAZAR] | – | – | solubility [11]: < 1 µg/mL; solubility [3]: < 1 µg/mL |
| CN(CCOc1ccc(CC(Nc2ccccc2C(=O)c2ccsc2)C(=O)O)cc1)c1nc2ccccc2o1 (configuration not stated) | 63.1 nM | 2.34 nM | – |
| Cc1ccc(C(=O)c2ccccc2NC(Cc2ccc(OCCN(C)c3nc4ccccc4o3)cc2)C(=O)O)cc1 (configuration not stated) | 8.51 nM | 2.82 nM | – |
| CN(CCOc1ccc(CC(Nc2ccsc2C(=O)c2ccccc2)C(=O)O)cc1)c1nc2ccccc2o1 (configuration not stated) | 12 nM | 9.77 nM | – |
| COC(=O)c1ccccc1N[C@@H](Cc1ccc(OCCc2nc(-c3ccccc3)oc2C)cc1)C(=O)O [GW7845] | – | – | Reduction (Rattus norvegicus [7]): 82%; Reduction (Rattus norvegicus [8]): 67%; solubility [3]: < 2 µg/mL; Reduction (Rattus norvegicus [9]): 87%; Reduction (Rattus norvegicus [10]): 40%; solubility [4]: 300 µg/mL (≈ 599 µM) |
| CN(CCOc1ccc(CC(Nc2ccccc2C(=O)c2ccc(OCc3ccccc3)cc2)C(=O)O)cc1)c1nc2ccccc2o1 (configuration not stated) | 759 nM | 66.1 nM | – |
| COc1ccccc1C(=O)c1ccccc1NC(Cc1ccc(OCCN(C)c2nc3ccccc3o2)cc1)C(=O)O (configuration not stated) | 38 nM | – | – |
| Cc1oc(-c2ccccc2)nc1CCOc1ccc(CC(Nc2ccccc2C(=O)N(C)C)C(=O)O)cc1 (configuration not stated) | 562 nM | 251 nM | – |
| COc1ccc(C(=O)c2ccccc2NC(Cc2ccc(OCCN(C)c3nc4ccccc4o3)cc2)C(=O)O)cc1 (configuration not stated) | 32.4 nM | 5.62 nM | – |
| Cc1cccc(C(=O)c2ccccc2NC(Cc2ccc(OCCN(C)c3nc4ccccc4o3)cc2)C(=O)O)c1 (configuration not stated) | 16.6 nM | 2.69 nM | – |
| Cc1oc(-c2ccccc2)nc1CCOc1ccc(CC(Nc2ccccc2C(=O)c2cccnc2)C(=O)O)cc1 (configuration not stated) | 1.48 nM | 0.933 nM | solubility [3]: 18 µg/mL (≈ 32.9 µM); solubility [4]: 55 µg/mL (≈ 100 µM) |
| Cc1oc(-c2ccccc2)nc1CCOc1ccc(C[C@@H](Nc2ccccc2C(=O)C2CCCCC2)C(=O)O)cc1 | 15.1 nM | 191 nM | solubility [3]: 2 µg/mL (≈ 3.62 µM); solubility [4]: 52 µg/mL (≈ 94.1 µM) |
| CNC(=O)c1ccccc1NC(Cc1ccc(OCCc2nc(-c3ccccc3)oc2C)cc1)C(=O)O (configuration not stated) | 32.4 nM | 15.5 nM | – |
| CN(CCOc1ccc(CC(Nc2ccccc2C(=O)c2ccccc2C(F)(F)F)C(=O)O)cc1)c1nc2ccccc2o1 (configuration not stated) | 39.8 nM | 2.69 nM | – |
